Compound activity as filed in PubChem.
EWS-Fli block = inhibitors of EWS/Fli oncoprotein transcriptional activity. inhibition, % at 12.6 µM. actives 0.67% (n = 350,000). A673 NR0B1-luciferase reporter, viability-normalised. AID 651661;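 active = mean inhibition of at least 50% after viability correction, with every replicate also passing that limit; inconclusive = mean reaches 50% but only one of two replicates passes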;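 note: firefly luciferase signal divided by Alamar Blue viability fluorescence both relative to DMSO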
PGC1a acetyl inh = modulators of PGC1a acetylation; inhibition, % at 15.6 µM; actives 0.17% (n = 350,000); U2OS PGC1a acetylation, AlphaScreen anti-acetyl-lysine; with virally co-expressed GCN5 acetyltransferase;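 active = every replicate shows inhibition of at least 40%; inconclusive = mean inhibition at least 40% but some replicate below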;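 note: 0% = neutral control wells and 100% = positive control wells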
GSIS activator = primary screen for activators of insulin secretion dependent on glucose, INS-1E cells, GLuc reporter luminescence; actives 0.61% (n = 370,000); activation, % at 16.6 µM; INS-1E GLuc reporter insulin secretion, 2-3 h;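 active = lowest replicate activation of at least 40%, so every replicate reaches that level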;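 note: 0% = median of neutral control wells and 100% = median of IBMX positive control wells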
AF4-AF9 inh = inhibitors of human MLL-AF4/AF9 interaction | P42568 | AlphaScreen, biotin-AF4 peptide binding to FLAG-AF9 | inhibition, % at 10 µM | actives 0.47% (n = 350,000);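 active = every replicate reaching a set inhibition limit, whatever the replicate mean, cut at about 25% in these data; inconclusive = mean inhibition reaches that limit but some replicates miss it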;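 note: 0% = plate neutral control median and 100% = total signal loss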
Target sequence (P42568 whole entry, looked up): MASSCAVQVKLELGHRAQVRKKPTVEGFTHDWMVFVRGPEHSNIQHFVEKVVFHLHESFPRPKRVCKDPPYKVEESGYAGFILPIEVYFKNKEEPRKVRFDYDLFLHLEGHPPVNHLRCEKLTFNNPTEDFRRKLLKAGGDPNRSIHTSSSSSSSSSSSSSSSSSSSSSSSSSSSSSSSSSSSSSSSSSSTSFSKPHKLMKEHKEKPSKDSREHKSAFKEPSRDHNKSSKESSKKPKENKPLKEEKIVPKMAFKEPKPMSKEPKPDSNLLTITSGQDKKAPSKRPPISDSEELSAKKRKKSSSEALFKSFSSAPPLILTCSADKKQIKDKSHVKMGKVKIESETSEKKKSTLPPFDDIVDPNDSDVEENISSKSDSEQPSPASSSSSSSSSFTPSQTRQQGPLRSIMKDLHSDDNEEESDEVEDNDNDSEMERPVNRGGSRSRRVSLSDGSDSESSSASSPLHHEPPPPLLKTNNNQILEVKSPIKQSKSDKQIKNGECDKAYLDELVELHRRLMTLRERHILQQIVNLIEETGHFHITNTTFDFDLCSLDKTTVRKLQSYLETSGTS
PAX8 inh HTS = inhibitors of PAX8 transcriptional activity in RMG-I cells | RMG-I TPO-luciferase reporter, SteadyGlo, 24 h | inhibition, % at 12.6 µM | actives 1.2% (n = 360,000);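 active = mean replicate inhibition at least 60% with every replicate also reaching 60%; inconclusive = only one of the two criteria is met; inactive = mean below 60% and not all replicates reaching 60%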;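 note: luciferase light reporting Pax8 driven TPO promoter activity; plate controls were median of neutral control wells for no effect and mitoxantrone controls for full effect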
XiGFP reactiv = activators of X-chromosome reactivation in mouse fibroblasts | XiGFP mouse fibroblasts, % GFP-positive cells imaging, 3 d; cells co-treated with 5-aza-dC sensitizer; scaled so ellipticine positive control = 100% | activation, % at 7.58 µM | actives 0.055% (n = 360,000) | AID 743238;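 active = mean normalized replicate activation at least 10% and every replicate at or above 10%; inconclusive = only one of the two criteria met; inactive = mean below 10% and not all replicates reach 10%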;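 note: 0% = median of on-plate neutral control wells and 100% = ellipticine 6 µM median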
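Schedule: 3 d treatment, 15 min room-temperature fixation; system: 68-5-11 XiGFP fibroblast line; buffer or medium: DMEM plus 5-aza-dC sensitizer; control set: ellipticine 6 µM positive control; compound: one concentration, pinned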
Starred values were filed as active, the others as inactive; ? = inconclusive; / = no result shown. Shown are actives, neighbours in structure and some others; about 2.1% of the full set was active somewhere.

SMILES | EWS-Fli block | PGC1a acetyl inh | GSIS activator | AF4-AF9 inh | PAX8 inh HTS | XiGFP reactiv
CN1C/C(=C/c2ccccc2[N+](=O)[O-])C(=O)/C(=C\c2ccccc2[N+](=O)[O-])C1 | 71.7* | -28.0 | -20.1 | 0.5 | / | 0.9
C=CS(=O)(=O)c1ccc(Oc2ccc(S(=O)(=O)C=C)cc2)cc1 | 52.6* | / | 83.0* | -24.0 | 98.0* | -0.1
COc1cc2c(c(OC)c1OC)-c1ccc(N(C)CC(OC)OC)c(=O)cc1[C@@H](NC(C)=O)CC2 | 60.0* | / | -4.5 | 1.2 | 98.9* | 1.2
COC(=O)[C@H]1[C@H](CO)[C@H]2Cn3c(ccc(-c4cccc(F)c4)c3=O)[C@H]2N1Cc1ccccn1 | 3.7 | / | -10.4 | -1.3 | 17.1 | 0.2
Cc1ccc(C(=O)Cn2cncn2)cc1 | 4.4 | -1.2 | 6.2 | 0.9 | 1.8 | 16.1*
O=C1CC(NS(=O)(=O)c2cccs2)CN1c1cccc(F)c1 (centres undefined) | 4.2 | 8.8 | 46.1* | -1.3 | -0.1 | 1.9
C=CCOc1c(/C=N\NC(N)=O)cccc1OC | 6.0 | 2.9 | 2.1 | -2.8 | 1.4 | 0.1
C=CCOn1c(C)c(C(C)=O)c2c3nonc3ccc21 | / | 11.7 | / | / | / | /
COc1ccc(/C=N/NC(=O)c2ccc(COc3ccccc3Cl)o2)c(OC)c1C | / | -5.9 | 151.6* | / | -1.2 | 0.2
O=C(Nc1ccc(S(=O)(=O)N2CCOCC2)cc1)c1cc(-c2cc(Cl)ccc2O)n[nH]1 | 58.7* | -17.8 | 0.6 | 0.3 | 76.5* | 0.0
COC1OC(COCc2ccccc2)C2OC(C)(C)OC2C1O (centres undefined) | -6.6 | / | 2.9 | 0.8 | 104.0* | 0.2
COc1ccccc1N1CCN(C(=O)c2noc(C)c2[N+](=O)[O-])CC1 | 6.6 | -0.9 | 56.9* | -2.8 | 8.6 | 0.0
CN(C)CC/C=C1/c2ccccc2Sc2c(O)cc(Cl)cc21 | / | -17.3 | / | / | / | /
CCC[C@@H](CN1CCC[C@H]1CN1C(N)=NC[C@H]1CC(C)C)N1C[C@@H]([C@H](C)CC)N(CCc2ccc(Cl)c(Cl)c2)C1=N | -6.4 | / | -1.0 | 25.4* | 31.1 | 0.0
O=C(Nc1ccccc1N1CCOCC1)c1ccc([N+](=O)[O-])o1 | / | -19.4 | 20.0 | -2.5 | 51.1 | 0.1
COc1ccc(S(=O)(=O)Nc2ccc3c(c2)C(=O)N([C@H](C)CO)C[C@@H](C)[C@H](CN(C)C(=O)Nc2ccc(F)cc2)OCCCC[C@H](C)O3)cc1 | 1.8 | -10.9 | -17.5 | 2.9 | 3.2 | 0.2
CCOc1ccc(NC2=C(OC)C(=O)c3ccccc3C2=O)cc1 | / | / | -23.7 | / | -29.3 | -0.1
C[C@@H]1CCCCO[C@H](CN(C)Cc2ccc(C(F)(F)F)cc2)[C@@H](C)CN([C@@H](C)CO)C(=O)c2cc(NC(=O)Nc3ccc(F)cc3)ccc2O1 | 20.6 | -9.8 | -18.5 | 1.3 | 91.6* | 0.0
CN1CCN(C(=O)C[C@@H]2CC[C@H]3[C@@H](COc4ccc(NC(=O)C5CCC5)cc4C(=O)N3C)O2)CC1 | 1.4 | -2.9 | 7.6 | 0.2 | -5.5 | 0.0
COc1ccccc1C(=O)Nc1ccc2c(c1)C(=O)N(C)C[C@H](OC)[C@H](C)CN(CC1CC1)[C@H](C)CO2 | 3.0 | 3.1 | 11.9 | 1.3 | 3.7 | 0.1
O=C(NCCN1CCN(C(=O)c2cccc(Br)c2)CC1)C(=O)NCc1ccccc1 | 11.7 | -6.2 | 7.2 | -13.0 | 34.4 | 0.0
